Experimental findings from ChEMBL document CHEMBL1139119, “Anti-mycobacterial activity of a bis-sulfonamide” (2007) are described below.

In brackets after ≈: the same amount, converted by molar mass. Activity calls are given as the source filed them. No cut-off for these calls is given here. Bounds are passed on as bounds.

Assay type in all cases: functional
The subject of test [1] is Mycolicibacterium smegmatis. Nature of the test: Antimicrobial activity against Mycobacterium smegmatis.
For test [2], the system named is Candida albicans. Nature of the test: Antimicrobial activity against Candida albicans.
The next test relates to Staphylococcus aureus. Kind of test: Antimicrobial activity against Staphylococcus aureus. In a few lines: (§1)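 Overnight bacterial culture diluted 1000-fold into fresh medium the next day, then exposed to compound at five doses (100, 25, 6.25, 1.56, 0.39 μg/mL) in DMSO (final 1% v/v). DMSO-only and ampicillin no-growth controls were included. Incubated overnight at 37 °C in duplicate. Scored as % growth inhibition, averaged over two independent determinations, giving MIC50.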

The subject of the next test is Vibrio harveyi. Kind of test: Antimicrobial activity against Vibrio harveyi. In a few lines:
as §1

In the next test the test system is Escherichia coli. Kind of test: Antimicrobial activity against Escherichia coli.
Test [3] relates to Mycolicibacterium smegmatis. Nature of the test: Growth inhibition of Mycobacterium smegmatis at 25 ug/ml.
Test [4] concerns Mycolicibacterium smegmatis. Nature of the test: Growth inhibition of Mycobacterium smegmatis at 100 ug/ml.
For test [5], the system named is Candida albicans. Nature of the test: Growth inhibition of Candida albicans at 25 ug/ml.
Test [6] relates to Candida albicans. Nature of the test: Growth inhibition of Candida albicans at 100 ug/ml.

Consider `NS(=O)(=O)c1ccc(-n2cc(CO)nn2)cc1`, for which, in test [1], the MIC50 was above 100 µg/mL. In addition, the result with Candida albicans [2], in the test on Staphylococcus aureus and in the test with Vibrio harveyi was inactive.

As to `[N-]=[N+]=Nc1ccc(S(N)(=O)=O)cc1`, the outcome in the test with Candida albicans [2], with Staphylococcus aureus and in the test with Vibrio harveyi was inactive.

In [1], `C#CCNC(=O)c1ccc(S(N)(=O)=O)cc1` returned an MIC50 above 100 µg/mL. Moreover, the result in the test on Candida albicans [2], in the test on Staphylococcus aureus and with Vibrio harveyi was inactive.

As to `CN[C@@H]1[C@H](O[C@H]2[C@H](O[C@H]3[C@H](O)[C@@H](O)[C@H](N=C(N)N)[C@@H](O)[C@@H]3N=C(N)N)O[C@@H](C)[C@]2(O)C=O)O[C@@H](CO)[C@H](O)[C@H]1O` [STREPTOMYCIN], in test [1], the MIC50 worked out at 500 µg/mL (≈ 860 µM).

With `NS(=O)(=O)c1ccc(C(=O)NCc2cn(-c3ccc(S(N)(=O)=O)cc3)nn2)cc1`, in test [1], the MIC50 came out at 100 µg/mL (≈ 229 µM). For the same compound, the outcome with Candida albicans [2], with Staphylococcus aureus and in the test on Vibrio harveyi was inactive.

In the case of `Nc1ccc(S(N)(=O)=O)cc1` [SULFANILAMIDE], the MIC50 in test [1] is above 100 µg/mL. Moreover, the result with Candida albicans [2], with Staphylococcus aureus and with Vibrio harveyi was inactive.

In test [1], `NS(=O)(=O)c1ccc(C(=O)O)cc1` [CARZENIDE] came in with an MIC50 above 100 µg/mL. Besides, the result with Candida albicans [2], in the test with Staphylococcus aureus and in the test with Vibrio harveyi was inactive.

As to `C#CCOC(=O)c1ccc(S(N)(=O)=O)cc1`, the MIC50 in test [1] was above 100 µg/mL. Further, the outcome with Candida albicans [2], in the test with Staphylococcus aureus and with Vibrio harveyi was inactive.

On to `CC1(C)S[C@@H]2[C@H](NC(=O)[C@H](N)c3ccccc3)C(=O)N2[C@H]1C(=O)O` [AMPICILLIN], for which the MIC50 with Escherichia coli, in the test with Staphylococcus aureus and in the test on Vibrio harveyi was 500 µg/mL (≈ 1430 µM) in each case.

As for `NS(=O)(=O)c1ccc(C(=O)OCc2cn(-c3ccc(S(N)(=O)=O)cc3)nn2)cc1`, the MIC50 in [1] is below 25 µg/mL; against Candida albicans [2], 100 µg/mL (≈ 229 µM). Besides, the result in the test on Staphylococcus aureus and in the test on Vibrio harveyi was inactive. Moreover, the inhibition at 25 µg/mL in [3] worked out at 68%; in the test on Candida albicans [5] it was 36%. Also, the values for the inhibition at 100 µg/mL (in test [4]; in the test with Candida albicans [6]) were 92% and 49%, respectively.
